# Assay results from different studies.
# Protocols differ between the studies behind these lines.
Structure (SMILES),system,conditions,quantity,value
CC(=C/C=C/C(C)=C/C(=O)O)/C=C1\CCCc2ccccc21,"human, plasma","oral, 10 mg, single dose, fasted, healthy volunteers",Cmax,55.9 ng/mL
Cc1ccccc1C(=O)NN=Cc1ccc(O)c(Br)c1,"mouse, plasma","intraperitoneal, 0.8 mg/kg",Tmax,30 min
CC[C@H](C)[C@H](NC(=O)[C@H](CC(C)C)NC(=O)[C@H](Cc1c[nH]c2ccccc12)NC(=O)[C@H](CCC(N)=O)NC(=O)[C@@H](NC(=O)[C@H](Cc1ccccc1)NC(=O)[C@H](C)NC(=O)[C@H](CCCCNC(=O)COCCOCCNC(=O)COCCOCCNC(=O)CC[C@H](NC(=O)CCCCCCCCCCCCCCCCCCC(=O)O)C(=O)O)NC(=O)[C@H](CCC(N)=O)NC(=O)[C@H](C)NC(=O)[C@@H](NC(=O)[C@H](CCCCN)NC(=O)[C@H](CC(=O)O)NC(=O)[C@H](CC(C)C)NC(=O)C(C)(C)NC(=O)[C@@H](NC(=O)[C@H](CO)NC(=O)[C@H](Cc1ccc(O)cc1)NC(=O)[C@H](CC(=O)O)NC(=O)[C@H](CO)NC(=O)[C@@H](NC(=O)[C@H](Cc1ccccc1)NC(=O)[C@@H](NC(=O)CNC(=O)[C@H](CCC(=O)O)NC(=O)C(C)(C)NC(=O)[C@@H](N)Cc1ccc(O)cc1)[C@@H](C)O)[C@@H](C)O)[C@@H](C)CC)[C@@H](C)CC)C(C)C)C(=O)N[C@@H](C)C(=O)NCC(=O)NCC(=O)N1CCC[C@H]1C(=O)N[C@@H](CO)C(=O)N[C@@H](CO)C(=O)NCC(=O)N[C@@H](C)C(=O)N1CCC[C@H]1C(=O)N1CCC[C@H]1C(=O)N1CCC[C@H]1C(=O)N[C@@H](CO)C(N)=O,"human, plasma","subcutaneous, 4.5 mg, multiple doses, healthy volunteers",Cmax,884 ng/mL
C=C(C)[C@@H]1CC[C@]2(NCCN3CCS(=O)(=O)CC3)CC[C@]3(C)[C@H](CC[C@@H]4[C@@]5(C)CC=C(C6=CC[C@@](COc7ncccc7C#N)(C(=O)O)CC6)C(C)(C)[C@@H]5CC[C@]43C)[C@@H]12,"human, plasma","oral, 100 mg, fed",Cmax,390 ng/mL
C=CCNc1c(O)cc2c(O)c1C[C@@H](C)C[C@H](OC)[C@H](O)[C@@H](C)/C=C(\C)[C@H](OC(N)=O)[C@@H](OC)/C=C\C=C(/C)C(=O)N2,"human, plasma","intravenous, 400 mg/m², patients, infusion",Cmax,7800 ng/mL
c1cc([C@H]2CC[C@]3(CC2)OO[C@]2(O3)C3CC4CC(C3)CC2C4)ccc1OCCN1CCOCC1,"human, plasma","oral, 200 mg, patients",Cmax,339 ng/mL
Cc1nc2c(=O)n(C)c(=O)nc-2n(C)n1,Caco-2,,efflux ratio,1
C/N=c1\nc(-c2ccccc2)n(-c2ccccc2)s1,Caco-2,"20 µM, 95 min",efflux ratio,0.962
COc1cc2c(c(OC)c1OC)-c1ccc(OC)c(=O)cc1[C@@H](NC(C)=O)CC2,Caco-2,,efflux ratio,24.5
C[C@]12CC[C@H](n3ccnc3)CC1=CC[C@@H]1[C@@H]2CC[C@]2(C)C(n3cnc4ccccc43)=CC[C@@H]12.Cl,"male CD-1 mouse, plasma","oral, 10 mg/kg",Tmax,800 min
N=C(N)NCCC[C@@H](NC(=O)[C@@H](N)Cc1ccccc1)C(=O)N[C@@H](Cc1ccccc1)C(=O)N[C@@H](CCCCN)C(N)=O,"human, plasma","subcutaneous, 15 mg, patients",Cmax,886 ng/mL
COc1ccc2[nH]cc(CCNc3nccc(Nc4cccc5c4ccn5C)n3)c2c1,"mouse, plasma","intravenous, 9.5 mg/kg",Tmax,4.8 min
N=c1c2c(-c3ccccc3)c(-c3ccccc3)n(Cc3ccccc3)c2ncn1[C@H]1CC[C@H](O)CC1,"male cynomolgus monkey, plasma","intravenous, 0.5 mg/kg, single dose",Vd,1.5 L/kg
